The values below come from ChEMBL document CHEMBL4043093, “2-Oxo-3, 4-dihydropyrimido[4, 5-d]pyrimidinyl derivatives as new irreversible pan fibroblast growth factor receptor (FGFR) inhibitors” (Eur J Med Chem, 2017).

For assay [1], the target named is Macrophage colony-stimulating factor 1 receptor (Homo sapiens) (UniProt P07333). The assay is described as follows: Inhibition of wild-type human partial length CSF1R (I564 to S939 residues) expressed in Escherichia coli BL21 assessed as residual activity at 1000 nM after 30 mins by Kinomescan method relative to control.
The target in assay [2] is Tyrosine-protein kinase Fes/Fps (Homo sapiens) (UniProt P07332). The assay is described as follows: Inhibition of wild-type human partial length FES (I527 to R822 residues) expressed in Escherichia coli BL21 assessed as residual activity at 1000 nM after 30 mins by Kinomescan method relative to control.
In assay [3] the target is Serine/threonine-protein kinase Nek5 (Homo sapiens) (UniProt Q6P3R8). The assay is described as follows: Inhibition of wild-type human partial length NEK5 (M1 to M279 residues) expressed in Escherichia coli BL21 assessed as residual activity at 1000 nM after 30 mins by Kinomescan method relative to control.
For assay [4], the target named is Interferon-induced, double-stranded RNA-activated protein kinase (Homo sapiens) (UniProt P19525). The assay is described as follows: Inhibition of wild-type human partial length PRKR (F247 to C551 residues) expressed in Escherichia coli BL21 assessed as residual activity at 1000 nM after 30 mins by Kinomescan method relative to control.
Sequence of Interferon-induced, double-stranded RNA-activated protein kinase (Homo sapiens) (P19525 whole entry, the tested form may be a part): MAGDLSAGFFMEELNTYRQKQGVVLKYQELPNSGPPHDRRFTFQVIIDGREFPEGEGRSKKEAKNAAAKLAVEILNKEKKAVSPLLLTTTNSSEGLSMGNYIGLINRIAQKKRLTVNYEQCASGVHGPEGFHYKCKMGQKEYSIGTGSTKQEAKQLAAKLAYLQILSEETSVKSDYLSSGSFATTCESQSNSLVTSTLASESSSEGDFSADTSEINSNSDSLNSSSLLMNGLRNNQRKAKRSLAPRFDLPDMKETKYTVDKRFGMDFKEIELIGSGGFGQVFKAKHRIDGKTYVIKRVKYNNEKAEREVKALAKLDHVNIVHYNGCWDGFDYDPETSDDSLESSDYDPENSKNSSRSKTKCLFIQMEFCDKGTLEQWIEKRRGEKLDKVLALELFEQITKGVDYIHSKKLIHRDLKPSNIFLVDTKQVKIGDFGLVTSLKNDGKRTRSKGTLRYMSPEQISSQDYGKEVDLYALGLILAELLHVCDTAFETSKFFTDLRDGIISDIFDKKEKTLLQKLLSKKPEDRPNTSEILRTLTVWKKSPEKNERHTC
The target of assay [5] is Non-receptor tyrosine-protein kinase TNK1 (Homo sapiens) (UniProt Q13470). The assay is described as follows: Inhibition of wild-type human full length TNK1 (M1 to P661 residues) expressed in Escherichia coli BL21 assessed as residual activity at 1000 nM after 30 mins by Kinomescan method relative to control.
Assay [6] deals with Serine/threonine-protein kinase MRCK beta (Homo sapiens) (UniProt Q9Y5S2). The assay is described as follows: Inhibition of wild-type human partial length MRCKB (L56 to S417 residues) expressed in Escherichia coli BL21 assessed as residual activity at 1000 nM after 30 mins by Kinomescan method relative to control.
Sequence of Serine/threonine-protein kinase MRCK beta (Homo sapiens) (Q9Y5S2 whole entry, the tested form may be a part): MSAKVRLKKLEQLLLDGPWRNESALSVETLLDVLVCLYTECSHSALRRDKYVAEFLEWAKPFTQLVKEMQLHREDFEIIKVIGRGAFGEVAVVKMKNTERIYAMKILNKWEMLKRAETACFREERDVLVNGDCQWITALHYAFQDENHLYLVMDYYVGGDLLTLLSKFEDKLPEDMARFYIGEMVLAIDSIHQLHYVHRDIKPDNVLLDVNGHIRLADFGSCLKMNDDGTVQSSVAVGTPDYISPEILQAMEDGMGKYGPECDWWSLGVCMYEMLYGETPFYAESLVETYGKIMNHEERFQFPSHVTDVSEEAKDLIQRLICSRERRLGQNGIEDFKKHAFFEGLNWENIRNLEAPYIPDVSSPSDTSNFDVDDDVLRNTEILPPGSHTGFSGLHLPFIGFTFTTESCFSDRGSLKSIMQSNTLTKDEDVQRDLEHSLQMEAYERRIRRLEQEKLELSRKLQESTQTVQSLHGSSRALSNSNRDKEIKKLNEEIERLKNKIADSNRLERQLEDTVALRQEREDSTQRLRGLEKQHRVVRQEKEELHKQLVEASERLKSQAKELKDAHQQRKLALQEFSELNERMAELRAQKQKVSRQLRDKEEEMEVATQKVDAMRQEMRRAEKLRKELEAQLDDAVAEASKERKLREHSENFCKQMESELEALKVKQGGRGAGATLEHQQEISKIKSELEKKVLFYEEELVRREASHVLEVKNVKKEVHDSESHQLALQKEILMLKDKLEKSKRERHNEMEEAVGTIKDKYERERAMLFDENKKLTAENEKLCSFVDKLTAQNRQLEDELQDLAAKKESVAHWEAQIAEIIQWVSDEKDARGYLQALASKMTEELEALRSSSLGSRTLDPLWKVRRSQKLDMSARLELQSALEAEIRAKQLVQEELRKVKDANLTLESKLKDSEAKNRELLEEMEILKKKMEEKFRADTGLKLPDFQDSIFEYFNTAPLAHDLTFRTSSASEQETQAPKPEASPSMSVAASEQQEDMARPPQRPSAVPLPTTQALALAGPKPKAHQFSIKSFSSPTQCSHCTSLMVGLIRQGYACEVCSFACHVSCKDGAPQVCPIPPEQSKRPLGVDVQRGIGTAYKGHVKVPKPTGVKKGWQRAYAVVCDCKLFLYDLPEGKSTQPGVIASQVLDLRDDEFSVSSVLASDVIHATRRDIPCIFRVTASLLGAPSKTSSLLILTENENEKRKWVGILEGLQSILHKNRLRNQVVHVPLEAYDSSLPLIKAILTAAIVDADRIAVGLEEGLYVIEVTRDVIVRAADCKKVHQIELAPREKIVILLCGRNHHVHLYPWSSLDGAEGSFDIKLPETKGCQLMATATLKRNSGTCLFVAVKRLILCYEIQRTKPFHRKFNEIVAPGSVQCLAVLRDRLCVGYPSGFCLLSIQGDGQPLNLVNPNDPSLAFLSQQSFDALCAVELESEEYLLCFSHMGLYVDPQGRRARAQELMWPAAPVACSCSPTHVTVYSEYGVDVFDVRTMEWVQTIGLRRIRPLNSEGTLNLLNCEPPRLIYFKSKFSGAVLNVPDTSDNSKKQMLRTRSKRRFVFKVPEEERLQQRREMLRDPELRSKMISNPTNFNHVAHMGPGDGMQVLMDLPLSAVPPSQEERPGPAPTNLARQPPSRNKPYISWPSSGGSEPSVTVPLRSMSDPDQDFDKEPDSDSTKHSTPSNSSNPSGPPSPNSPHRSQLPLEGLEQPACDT
For assay [7], the target named is Tyrosine-protein kinase JAK1 (Homo sapiens) (UniProt P23458). Put plainly: Inhibition of wild-type human partial length JAK1 JH2 pseudokinase domain (R537 to D855 residues) expressed in HEK293 cells assessed as residual activity at 1000 nM after 30 mins by Kinomescan method relative to control. It is filed as cell-based.
The target of assay [8] is LIM domain kinase 2 (Homo sapiens) (UniProt P53671). The assay is described as follows: Inhibition of wild-type human full length LIMK2 (M1 to P638 residues) expressed in Escherichia coli BL21 assessed as residual activity at 1000 nM after 30 mins by Kinomescan method relative to control. The gist of the method: (§1)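 Single-concentration screen at 1 µM across a 456-kinase KINOMEscan panel. The read-out is Percent Control for each kinase.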
Sequence of LIM domain kinase 2 (Homo sapiens) (P53671 whole entry, looked up, the tested form may be a part): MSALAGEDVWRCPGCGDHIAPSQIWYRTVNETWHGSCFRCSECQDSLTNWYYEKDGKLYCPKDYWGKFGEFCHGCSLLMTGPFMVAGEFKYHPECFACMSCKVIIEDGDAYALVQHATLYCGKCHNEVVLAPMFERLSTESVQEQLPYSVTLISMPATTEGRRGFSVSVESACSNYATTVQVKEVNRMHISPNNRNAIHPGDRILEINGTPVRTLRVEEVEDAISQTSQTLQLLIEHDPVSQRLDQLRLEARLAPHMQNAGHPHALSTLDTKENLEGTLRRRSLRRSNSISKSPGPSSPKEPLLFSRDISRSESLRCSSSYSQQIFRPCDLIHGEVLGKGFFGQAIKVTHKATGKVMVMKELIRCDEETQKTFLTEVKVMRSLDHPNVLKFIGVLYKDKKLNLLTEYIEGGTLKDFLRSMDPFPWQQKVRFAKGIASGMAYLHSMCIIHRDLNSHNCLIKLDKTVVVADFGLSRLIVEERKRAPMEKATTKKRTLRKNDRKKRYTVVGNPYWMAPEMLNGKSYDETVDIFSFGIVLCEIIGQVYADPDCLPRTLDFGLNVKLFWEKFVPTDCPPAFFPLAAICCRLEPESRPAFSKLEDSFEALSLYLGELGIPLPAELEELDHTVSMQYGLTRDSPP

Assay [9] has as its target Aurora kinase C (Homo sapiens) (UniProt Q9UQB9). Put plainly: Inhibition of wild-type human full length AURKC (M1 to S275 residues) expressed in Escherichia coli BL21 assessed as residual activity at 1000 nM after 30 mins by Kinomescan method relative to control. The procedure, abridged:
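Single-point screen at a fixed 1 µM, run within a 456-kinase DiscoveRx KINOMEscan panel. Each kinase's read-out is Percent Control, i.e. signal relative to a control without compound. Hits were scored by a Percent Control < 35 cut-off, and an S(35) selectivity score was calculated across the non-mutant kinases.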

The target of assay [10] is Cyclin-dependent kinase 14 (Homo sapiens) (UniProt O94921). The assay is described as follows: Inhibition of wild-type human full length PFTK1 (M1 to H451 residues) expressed in Escherichia coli BL21 assessed as residual activity at 1000 nM after 30 mins by Kinomescan method relative to control. The procedure, abridged: as §1
The target in assay [11] is Ankyrin repeat and protein kinase domain-containing protein 1 (Homo sapiens) (UniProt Q8NFD2). The assay is described as follows: Inhibition of wild-type human partial length ANKK1 (M1 to A305 residues) expressed in HEK293 cells assessed as residual activity at 1000 nM after 30 mins by Kinomescan method relative to control. It is filed as cell-based.
The target in assay [12] is Receptor-type tyrosine-protein kinase FLT3 (Homo sapiens) (UniProt P36888). The assay is described as follows: Inhibition of wild-type human partial length autoinhibited FLT3 (H564 to Y969 residues) expressed in HEK293 cells assessed as residual activity at 1000 nM after 30 mins by Kinomescan method relative to control. It is filed as cell-based.
For assay [13], the target named is Rho-associated protein kinase 1 (Homo sapiens) (UniProt Q13464). The assay is described as follows: Inhibition of wild-type human partial length ROCK1 (M1 to R415 residues) expressed in HEK293 cells assessed as residual activity at 1000 nM after 30 mins by Kinomescan method relative to control. It is filed as cell-based.
Assay [14] has as its system Mast/stem cell growth factor receptor Kit (Homo sapiens), P10721 [L576P]. Put plainly: Inhibition of human partial length KIT L576P mutant (Y545 to D952 residues) expressed in Escherichia coli BL21 assessed as residual activity at 1000 nM after 30 mins by Kinomescan method relative to control. The procedure, abridged:
(§2)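 KINOMEscan binding panel of 456 kinases, with the test compound at a single concentration of 1 µM. Read-out is Percent Control.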

Assay [15] concerns the target Serine/threonine-protein kinase WNK3 (Homo sapiens) (UniProt Q9BYP7). The assay is described as follows: Inhibition of wild-type human partial length WNK3 (M1 to D434 residues) expressed in HEK293 cells assessed as residual activity at 1000 nM after 30 mins by Kinomescan method relative to control. The class given is cell-based.
The target in assay [16] is MAP kinase-interacting serine/threonine-protein kinase 1 (Homo sapiens) (UniProt Q9BUB5). The assay is described as follows: Inhibition of wild-type human full length MKNK1 (M1 to L424 residues) expressed in HEK293 cells assessed as residual activity at 1000 nM after 30 mins by Kinomescan method relative to control. The class given is cell-based. The gist of the method:
as §1

For assay [17], the system named is Phosphatidylinositol 4,5-bisphosphate 3-kinase catalytic subunit alpha isoform (Homo sapiens), P42336 [C420R]. The assay is described as follows: Inhibition of human partial length PIK3CA C420R mutant (R108 to N1068 residues) expressed in HEK293 cells assessed as residual activity at 1000 nM after 30 mins by Kinomescan method relative to control. The class given is cell-based. The procedure, abridged:
as §2

The target of assay [18] is Serine/threonine-protein kinase DCLK1 (Homo sapiens) (UniProt O15075). Put plainly: Inhibition of wild-type human partial length DCAMKL1 (L270 to A662 residues) expressed in HEK293 cells assessed as residual activity at 1000 nM after 30 mins by Kinomescan method relative to control. The class given is cell-based.
In assay [19] the target is Cyclin-dependent kinase 11A (Homo sapiens) (UniProt Q9UQ88). Put plainly: Inhibition of wild-type human partial length CDC2L2 (D391 to K730 residues) expressed in Escherichia coli BL21 assessed as residual activity at 1000 nM after 30 mins by Kinomescan method relative to control.
Sequence of Cyclin-dependent kinase 11A (Homo sapiens) (Q9UQ88 whole entry, the tested form may be a part): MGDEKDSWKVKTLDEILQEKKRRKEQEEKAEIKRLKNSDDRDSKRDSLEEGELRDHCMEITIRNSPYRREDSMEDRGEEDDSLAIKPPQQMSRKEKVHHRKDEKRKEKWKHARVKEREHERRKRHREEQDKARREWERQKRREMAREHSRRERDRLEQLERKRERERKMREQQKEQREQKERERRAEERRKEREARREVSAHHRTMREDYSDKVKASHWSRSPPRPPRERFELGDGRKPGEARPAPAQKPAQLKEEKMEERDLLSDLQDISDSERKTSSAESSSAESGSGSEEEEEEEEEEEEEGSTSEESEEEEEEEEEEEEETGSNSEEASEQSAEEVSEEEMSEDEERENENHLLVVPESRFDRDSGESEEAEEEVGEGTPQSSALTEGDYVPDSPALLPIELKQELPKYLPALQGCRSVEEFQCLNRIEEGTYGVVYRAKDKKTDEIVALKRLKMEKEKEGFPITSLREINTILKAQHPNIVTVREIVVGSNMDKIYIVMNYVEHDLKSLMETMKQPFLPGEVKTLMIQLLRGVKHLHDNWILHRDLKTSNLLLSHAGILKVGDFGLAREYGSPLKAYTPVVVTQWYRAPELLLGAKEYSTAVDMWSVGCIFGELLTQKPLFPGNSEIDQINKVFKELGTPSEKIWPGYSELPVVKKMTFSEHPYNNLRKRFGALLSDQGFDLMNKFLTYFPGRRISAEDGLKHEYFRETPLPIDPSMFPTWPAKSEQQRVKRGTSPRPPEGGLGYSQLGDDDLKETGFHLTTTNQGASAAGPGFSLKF
The species named for a further assay is Homo sapiens. Put plainly: Inhibition of human partial length FLT3 ITD mutant expressed in Escherichia coli BL21 assessed as residual activity at 1000 nM after 30 mins by Kinomescan method relative to control. The procedure, abridged:
as §2

In assay [20] the target is Mitogen-activated protein kinase 8 (Homo sapiens) (UniProt P45983). The assay is described as follows: Inhibition of wild-type human full length JNK1 (M1 to Q384 residues) expressed in HEK293 cells assessed as residual activity at 1000 nM after 30 mins by Kinomescan method relative to control. It is filed as cell-based. The gist of the method:
as §1

Sequence of MAP kinase-interacting serine/threonine-protein kinase 1 (Homo sapiens) (Q9BUB5 whole entry, looked up, the tested form may be a part): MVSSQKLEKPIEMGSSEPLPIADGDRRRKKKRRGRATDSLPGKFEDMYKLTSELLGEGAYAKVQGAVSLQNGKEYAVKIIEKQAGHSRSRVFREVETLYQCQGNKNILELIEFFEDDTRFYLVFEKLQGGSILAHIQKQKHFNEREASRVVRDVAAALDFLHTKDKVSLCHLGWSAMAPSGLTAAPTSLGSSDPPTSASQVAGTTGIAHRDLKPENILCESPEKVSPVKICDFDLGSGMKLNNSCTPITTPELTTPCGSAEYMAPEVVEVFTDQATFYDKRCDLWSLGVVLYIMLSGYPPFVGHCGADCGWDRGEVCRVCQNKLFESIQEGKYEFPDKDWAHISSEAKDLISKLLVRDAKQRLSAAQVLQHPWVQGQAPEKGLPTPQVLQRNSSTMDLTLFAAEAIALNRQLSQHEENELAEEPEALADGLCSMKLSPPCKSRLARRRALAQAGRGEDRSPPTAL
Sequence of Aurora kinase C (Homo sapiens) (Q9UQB9 whole entry, the tested form may be a part): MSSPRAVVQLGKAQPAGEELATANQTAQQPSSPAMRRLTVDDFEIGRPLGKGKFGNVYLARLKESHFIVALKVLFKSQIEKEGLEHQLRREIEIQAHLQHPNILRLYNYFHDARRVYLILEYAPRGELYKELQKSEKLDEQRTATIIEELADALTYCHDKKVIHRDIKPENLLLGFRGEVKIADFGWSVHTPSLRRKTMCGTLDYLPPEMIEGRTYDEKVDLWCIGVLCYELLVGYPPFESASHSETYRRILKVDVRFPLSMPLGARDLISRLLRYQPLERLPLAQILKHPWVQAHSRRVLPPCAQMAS
Sequence of Mitogen-activated protein kinase 8 (Homo sapiens) (P45983 whole entry, the tested form may be a part): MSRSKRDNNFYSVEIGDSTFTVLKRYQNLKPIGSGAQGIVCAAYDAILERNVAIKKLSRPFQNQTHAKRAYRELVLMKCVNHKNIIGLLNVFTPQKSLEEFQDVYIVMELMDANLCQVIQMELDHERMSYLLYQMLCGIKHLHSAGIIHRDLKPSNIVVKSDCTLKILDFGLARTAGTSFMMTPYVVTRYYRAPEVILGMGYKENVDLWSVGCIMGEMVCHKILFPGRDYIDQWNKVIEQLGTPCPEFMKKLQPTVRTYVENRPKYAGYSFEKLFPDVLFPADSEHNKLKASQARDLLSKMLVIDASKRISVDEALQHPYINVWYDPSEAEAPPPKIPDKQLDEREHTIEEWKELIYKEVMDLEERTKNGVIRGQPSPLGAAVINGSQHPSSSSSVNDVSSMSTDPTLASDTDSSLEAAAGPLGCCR

For `COc1cc(OC)c(Cl)c(N2Cc3cnc(Nc4ccc(F)cc4)nc3N(C3CCN(C(=O)/C=C/CN(C)C)CC3)C2=O)c1Cl`, the Activity amounted to 0.4% in [1]; 40% in assay [2]; 14% in assay [3]; 76% in [4]; 93% in assay [5]; 100% in assay [6]. The Activity in assay [7] turned out to be 97%; in [8], 100%; in assay [9] it was 100%; in assay [10], 92%; in [11], 96%; in [12] it was 100%. Also, the Activity in assay [13] turned out to be 100%; in [14], 2.6%; in [15], 86%; in [16], 88%; in assay [17], 100%; in assay [18], 95%. Also, the Activity in [19] worked out at 88%; in the assay listed under Homo sapiens it was 78%; in [20] it was 87%.
